≈ marks a conversion by molar mass, not a printed value.
tested on: DU-145; experiment: Cytotoxicity against […] human DU145 cells after 48 hrs by SRB assay; assay type: functional; settings: DU-145, 48 h
In short: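 SRB assay in DU-145 cells grown in RPMI 1640 with 10% FBS and 2 mM L-glutamine. Cells were plated and held 24 h before addition of four 10-fold concentrations. After 48 h, cells were TCA-fixed, stained with 0.4% SRB and read at 540 nm. GI50, TGI and LC50 were derived against time-zero and control wells; each value is the mean of three experiments.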

| Compound | GI50 [µM] | LC50 (concentration giving 50% net cell kill relative to time zero) [µM] | TGI [µM] |
| --- | --- | --- | --- |
| N#Cc1ccc(Nc2nc(Oc3ccnc4ccccc34)nc(N3CCN(C(c4ccccc4)c4ccc(Cl)cc4)CC3)n2)cc1C(F)(F)F (configuration not stated) | > 100 | > 100 | > 100 |

tested on: Pseudomonas aeruginosa; experiment: Antibacterial activity against 10^5 CFU/mL Pseudomonas aeruginosa MTCC 741 after 24 hrs by disc diffusion technique; assay type: functional; settings: not given
In short: (§1)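 Disc diffusion on Mueller–Hinton agar poured 5 mm deep. The surface was swabbed with a 10⁵ CFU/mL […] suspension. Filter-paper discs 6.25 mm in diameter were soaked in compound in DMSO and placed on the agar. Plates were incubated 24 h at 37 ± 1 °C, and the inhibition zone was measured in mm. A DMSO disc served as blank.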

| Compound | inhibition zone (IZ) [mm] |
| --- | --- |
| N#Cc1ccc(Nc2nc(Oc3ccnc4ccccc34)nc(N3CCN(C(c4ccccc4)c4ccc(Cl)cc4)CC3)n2)cc1C(F)(F)F (configuration not stated) | 24 |

tested on: Klebsiella pneumoniae; experiment: Antibacterial activity against 10^5 CFU/mL Klebsiella pneumoniae MTCC 109 after 24 hrs by disc diffusion technique; assay type: functional; settings: not given; in short: as §1

| Compound | inhibition zone (IZ) [mm] |
| --- | --- |
| N#Cc1ccc(Nc2nc(Oc3ccnc4ccccc34)nc(N3CCN(C(c4ccccc4)c4ccc(Cl)cc4)CC3)n2)cc1C(F)(F)F (configuration not stated) | 25 |

tested on: Salmonella typhi; experiment: Antibacterial activity against 10^5 CFU/mL Salmonella typhi MTCC 733 after 24 hrs by disc diffusion technique; assay type: functional, Salmonella enterica subsp. enterica serovar Typhi; settings: not given
In short: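 Disc diffusion. Mueller-Hinton agar autoclaved 120 °C 30 min, poured 5 mm deep. Surface swabbed with 10⁵ CFU/mL suspension […]. 6.25 mm filter-paper discs soaked in compound in DMSO; DMSO-only disc as blank. Incubated 37 ± 1 °C, 24 h for bacteria or 48 h for fungi. Ciprofloxacin and ketoconazole discs as reference drugs. Inhibition zone measured in mm.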

| Compound | inhibition zone (IZ) [mm] |
| --- | --- |
| N#Cc1ccc(Nc2nc(Oc3ccnc4ccccc34)nc(N3CCN(C(c4ccccc4)c4ccc(Cl)cc4)CC3)n2)cc1C(F)(F)F (configuration not stated) | 25 |

tested on: Staphylococcus aureus; experiment: Antibacterial activity against 10^5 CFU/mL Staphylococcus aureus MTCC 96 after 24 hrs by disc diffusion technique; assay type: functional; settings: not given; in short: as §1

| Compound | inhibition zone (IZ) [mm] |
| --- | --- |
| N#Cc1ccc(Nc2nc(Oc3ccnc4ccccc34)nc(N3CCN(C(c4ccccc4)c4ccc(Cl)cc4)CC3)n2)cc1C(F)(F)F (configuration not stated) | 25 |

tested on: Candida albicans; experiment: Antifungal activity against 10^5 CFU/mL Candida albicans MTCC 183 after 48 hrs by disc diffusion technique; assay type: functional; settings: not given

| Compound | inhibition zone (IZ) [mm] |
| --- | --- |
| N#Cc1ccc(Nc2nc(Oc3ccnc4ccccc34)nc(N3CCN(C(c4ccccc4)c4ccc(Cl)cc4)CC3)n2)cc1C(F)(F)F (configuration not stated) | 25 |

tested on: Escherichia coli; experiment: Antibacterial activity against 10^5 CFU/mL Escherichia coli MTCC 739 after 24 hrs by agar streak dilution method; assay type: functional; settings: MTCC 739, 24 h
In short: (§2)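 Agar streak dilution. Stock 100 µg/mL in DMSO; graded amounts were mixed into molten nutrient agar and poured at 4–5 mm depth. Plates carried serial dilutions over […]. About 10⁵ CFU/mL of each bacterium was applied, and plates were incubated at 37 ± 1 °C for 24 h. MIC was read from the dilution series.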

| Compound | MIC [µg/mL] |
| --- | --- |
| N#Cc1ccc(Nc2nc(Oc3ccnc4ccccc34)nc(N3CCN(C(c4ccccc4)c4ccc(Cl)cc4)CC3)n2)cc1C(F)(F)F (configuration not stated) | 50 (≈ 72.1 µM) |

tested on: Bacillus cereus; experiment: Antibacterial activity against 10^5 CFU/mL Bacillus cereus MTCC 619 after 24 hrs by disc diffusion technique; assay type: functional; settings: not given; in short: as §1

| Compound | inhibition zone (IZ) [mm] |
| --- | --- |
| N#Cc1ccc(Nc2nc(Oc3ccnc4ccccc34)nc(N3CCN(C(c4ccccc4)c4ccc(Cl)cc4)CC3)n2)cc1C(F)(F)F (configuration not stated) | 25 |

tested on: Candida albicans; experiment: Antifungal activity against 10^5 CFU/mL Candida albicans MTCC 183 after 48 hrs by agar streak dilution method; assay type: functional; settings: MTCC 183, 48 h
In short: (§3)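 Agar streak dilution for fungi. Stock 100 µg/mL in DMSO; graded amounts were mixed into molten Sabouraud dextrose agar and poured at 4–5 mm depth. Serial dilutions ran over […]. About 10⁵ CFU/mL inoculum was applied, with incubation at 37 ± 1 °C for 48 h. MIC was read from the dilution series.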

| Compound | MIC [µg/mL] |
| --- | --- |
| N#Cc1ccc(Nc2nc(Oc3ccnc4ccccc34)nc(N3CCN(C(c4ccccc4)c4ccc(Cl)cc4)CC3)n2)cc1C(F)(F)F (configuration not stated) | 25 (≈ 36.1 µM) |

tested on: Escherichia coli; experiment: Antibacterial activity against 10^5 CFU/mL Escherichia coli MTCC 739 after 24 hrs by disc diffusion technique; assay type: functional; settings: not given; in short: as §1

| Compound | inhibition zone (IZ) [mm] |
| --- | --- |
| N#Cc1ccc(Nc2nc(Oc3ccnc4ccccc34)nc(N3CCN(C(c4ccccc4)c4ccc(Cl)cc4)CC3)n2)cc1C(F)(F)F (configuration not stated) | 23 |

tested on: Bacillus cereus; experiment: Antibacterial activity against 10^5 CFU/mL Bacillus cereus MTCC 619 after 24 hrs by agar streak dilution method; assay type: functional; settings: MTCC 619, 24 h; in short: as §2

| Compound | MIC [µg/mL] |
| --- | --- |
| N#Cc1ccc(Nc2nc(Oc3ccnc4ccccc34)nc(N3CCN(C(c4ccccc4)c4ccc(Cl)cc4)CC3)n2)cc1C(F)(F)F (configuration not stated) | 12.5 (≈ 18 µM) |

tested on: Shigella flexneri; experiment: Antibacterial activity against 10^5 CFU/mL Shigella flexneri MTCC 1457 after 24 hrs by disc diffusion technique; assay type: functional; settings: not given; in short: as §1

| Compound | inhibition zone (IZ) [mm] |
| --- | --- |
| N#Cc1ccc(Nc2nc(Oc3ccnc4ccccc34)nc(N3CCN(C(c4ccccc4)c4ccc(Cl)cc4)CC3)n2)cc1C(F)(F)F (configuration not stated) | 22 |

tested on: Pseudomonas aeruginosa; experiment: Antibacterial activity against 10^5 CFU/mL Pseudomonas aeruginosa MTCC 741 after 24 hrs by agar streak dilution method; assay type: functional; settings: MTCC 741, 24 h; in short: as §2

| Compound | MIC [µg/mL] |
| --- | --- |
| N#Cc1ccc(Nc2nc(Oc3ccnc4ccccc34)nc(N3CCN(C(c4ccccc4)c4ccc(Cl)cc4)CC3)n2)cc1C(F)(F)F (configuration not stated) | 12.5 (≈ 18 µM) |

tested on: Proteus vulgaris; experiment: Antibacterial activity against 10^5 CFU/mL Proteus vulgaris MTCC 1771 after 24 hrs by agar streak dilution method; assay type: functional; settings: MTCC 1771, 24 h; in short: as §2

| Compound | MIC [µg/mL] |
| --- | --- |
| N#Cc1ccc(Nc2nc(Oc3ccnc4ccccc34)nc(N3CCN(C(c4ccccc4)c4ccc(Cl)cc4)CC3)n2)cc1C(F)(F)F (configuration not stated) | 6.25 (≈ 9.02 µM) |

tested on: Aspergillus niger; experiment: Antifungal activity against 10^5 CFU/mL Aspergillus niger MTCC 282 after 48 hrs by disc diffusion technique; assay type: functional; settings: not given

| Compound | inhibition zone (IZ) [mm] |
| --- | --- |
| N#Cc1ccc(Nc2nc(Oc3ccnc4ccccc34)nc(N3CCN(C(c4ccccc4)c4ccc(Cl)cc4)CC3)n2)cc1C(F)(F)F (configuration not stated) | 25 |

tested on: Aspergillus fumigatus; experiment: Antifungal activity against 10^5 CFU/mL Aspergillus fumigatus MTCC 343 after 48 hrs by disc diffusion technique; assay type: functional; settings: not given

| Compound | inhibition zone (IZ) [mm] |
| --- | --- |
| N#Cc1ccc(Nc2nc(Oc3ccnc4ccccc34)nc(N3CCN(C(c4ccccc4)c4ccc(Cl)cc4)CC3)n2)cc1C(F)(F)F (configuration not stated) | 26 |

tested on: Aspergillus clavatus; experiment: Antifungal activity against 10^5 CFU/mL Aspergillus clavatus MTCC 1323 after 48 hrs by agar streak dilution method; assay type: functional; settings: MTCC 1323, 48 h; in short: as §3

| Compound | MIC [µg/mL] |
| --- | --- |
| N#Cc1ccc(Nc2nc(Oc3ccnc4ccccc34)nc(N3CCN(C(c4ccccc4)c4ccc(Cl)cc4)CC3)n2)cc1C(F)(F)F (configuration not stated) | 50 (≈ 72.1 µM) |

tested on: Proteus vulgaris; experiment: Antibacterial activity against 10^5 CFU/mL Proteus vulgaris MTCC 1771 after 24 hrs by disc diffusion technique; assay type: functional; settings: not given; in short: as §1

| Compound | inhibition zone (IZ) [mm] |
| --- | --- |
| N#Cc1ccc(Nc2nc(Oc3ccnc4ccccc34)nc(N3CCN(C(c4ccccc4)c4ccc(Cl)cc4)CC3)n2)cc1C(F)(F)F (configuration not stated) | 27 |

tested on: Aspergillus clavatus; experiment: Antifungal activity against 10^5 CFU/mL Aspergillus clavatus MTCC 1323 after 48 hrs by disc diffusion technique; assay type: functional; settings: not given

| Compound | inhibition zone (IZ) [mm] |
| --- | --- |
| N#Cc1ccc(Nc2nc(Oc3ccnc4ccccc34)nc(N3CCN(C(c4ccccc4)c4ccc(Cl)cc4)CC3)n2)cc1C(F)(F)F (configuration not stated) | 25 |

tested on: Shigella flexneri; experiment: Antibacterial activity against 10^5 CFU/mL Shigella flexneri MTCC 1457 after 24 hrs by agar streak dilution method; assay type: functional; settings: MTCC 1457, 24 h; in short: as §2

| Compound | MIC [µg/mL] |
| --- | --- |
| N#Cc1ccc(Nc2nc(Oc3ccnc4ccccc34)nc(N3CCN(C(c4ccccc4)c4ccc(Cl)cc4)CC3)n2)cc1C(F)(F)F (configuration not stated) | 25 (≈ 36.1 µM) |

tested on: Klebsiella pneumoniae; experiment: Antibacterial activity against 10^5 CFU/mL Klebsiella pneumoniae MTCC 109 after 24 hrs by agar streak dilution method; assay type: functional; settings: MTCC 109, 24 h; in short: as §2

| Compound | MIC [µg/mL] |
| --- | --- |
| N#Cc1ccc(Nc2nc(Oc3ccnc4ccccc34)nc(N3CCN(C(c4ccccc4)c4ccc(Cl)cc4)CC3)n2)cc1C(F)(F)F (configuration not stated) | 12.5 (≈ 18 µM) |

tested on: Aspergillus niger; experiment: Antifungal activity against 10^5 CFU/mL Aspergillus niger MTCC 282 after 48 hrs by agar streak dilution method; assay type: functional; settings: MTCC 282, 48 h; in short: as §3

| Compound | MIC [µg/mL] |
| --- | --- |
| N#Cc1ccc(Nc2nc(Oc3ccnc4ccccc34)nc(N3CCN(C(c4ccccc4)c4ccc(Cl)cc4)CC3)n2)cc1C(F)(F)F (configuration not stated) | 25 (≈ 36.1 µM) |

tested on: Staphylococcus aureus; experiment: Antibacterial activity against 10^5 CFU/mL Staphylococcus aureus MTCC 96 after 24 hrs by agar streak dilution method; assay type: functional; settings: MTCC 96, 24 h; in short: as §2

| Compound | MIC [µg/mL] |
| --- | --- |
| N#Cc1ccc(Nc2nc(Oc3ccnc4ccccc34)nc(N3CCN(C(c4ccccc4)c4ccc(Cl)cc4)CC3)n2)cc1C(F)(F)F (configuration not stated) | 12.5 (≈ 18 µM) |

tested on: Aspergillus fumigatus; experiment: Antifungal activity against 10^5 CFU/mL Aspergillus fumigatus MTCC 343 after 48 hrs by agar streak dilution method; assay type: functional; settings: MTCC 343, 48 h; in short: as §3

| Compound | MIC [µg/mL] |
| --- | --- |
| N#Cc1ccc(Nc2nc(Oc3ccnc4ccccc34)nc(N3CCN(C(c4ccccc4)c4ccc(Cl)cc4)CC3)n2)cc1C(F)(F)F (configuration not stated) | 25 (≈ 36.1 µM) |

tested on: Salmonella typhi; experiment: Antibacterial activity against 10^5 CFU/mL Salmonella typhi MTCC 733 after 24 hrs by agar streak dilution method; assay type: functional, Salmonella enterica subsp. enterica serovar Typhi; settings: Salmonella enterica, MTCC 733, 24 h

| Compound | MIC [µg/mL] |
| --- | --- |
| N#Cc1ccc(Nc2nc(Oc3ccnc4ccccc34)nc(N3CCN(C(c4ccccc4)c4ccc(Cl)cc4)CC3)n2)cc1C(F)(F)F (configuration not stated) | 25 (≈ 36.1 µM) |
